We go through 15 compounds from ChEMBL document CHEMBL4665625, “New pyrido[3,4-g]quinazoline derivatives as CLK1 and DYRK1A inhibitors: synthesis, biological evaluation and binding mode analysis” (Eur J Med Chem, 2019).

The species entered for assay [1] is Sus scrofa domesticus. Kind of assay: Inhibition of porcine brain CK1delta/epsilon assessed as residual activity at 1 uM using RRKHAAIGSpAYSITA as substrate in presence of [gamma-33P]ATP relative to control. The class given is tissue-based.
The target of assay [2] is T1, Cyclin-dependent kinase 5/CDK5 activator 1 (Homo sapiens) (UniProt Q00535+Q15078). Description: Inhibition of recombinant human CDK5/p25 expressed in bacteria assessed as residual activity at 10 uM using histone H1 as substrate in presence of [gamma-33P]ATP relative to control. In short, it runs like this:
(§1)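 Human recombinant CDK5/p25 (bacterially expressed) assayed with 0.8 μg/μl histone H1 as substrate and 15 μM [γ-33P]ATP. Residual activity versus DMSO controls, triplicate.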

Assay [3] concerns the target T1, Cyclin-dependent kinase 5/CDK5 activator 1 (Homo sapiens). Kind of assay: Inhibition of recombinant human CDK5/p25 expressed in bacteria assessed as residual activity at 1 uM using histone H1 as substrate in presence of [gamma-33P]ATP relative to control. Summed up:
as §1

In assay [4] the target is T2, Glycogen synthase kinase-3 (Sus scrofa) (UniProt B2LUN4+I6LNT8). Description: Inhibition of porcine brain GSK-3alpha/beta assessed as residual activity at 1 uM using YRRAAVPPSPSLSRHSSPHQSpEDEEE as substrate in presence of [gamma-33P]ATP relative to control. To be noted: Sus scrofa domesticus. The class given is tissue-based. In short, it runs like this:
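Affinity-purified porcine brain GSK-3α/β with 0.01 µg/µl GS-1 peptide (phosphoserine-primed) as substrate and 15 µM [γ-33P]ATP. Buffer was 25 mM Tris-HCl pH 7.5, 10 mM MgCl2, 1 mM EGTA, 1 mM DTT, 50 µg/ml heparin and 0.15 mg/ml BSA. Radioactive incorporation was compared with DMSO-dilution controls, in triplicate.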

In assay [5] the target is Dual specificity protein kinase CLK1 (Mus musculus) (UniProt P22518). Kind of assay: Inhibition of recombinant mouse CLK1 expressed in bacteria assessed as residual activity at 1 uM using GRSRSRSRSRSR as substrate in presence of [gamma-33P]ATP relative to control.
Dual specificity protein kinase CLK1 (Mus musculus), sequence (P22518 whole entry, looked up, the tested form may be a part): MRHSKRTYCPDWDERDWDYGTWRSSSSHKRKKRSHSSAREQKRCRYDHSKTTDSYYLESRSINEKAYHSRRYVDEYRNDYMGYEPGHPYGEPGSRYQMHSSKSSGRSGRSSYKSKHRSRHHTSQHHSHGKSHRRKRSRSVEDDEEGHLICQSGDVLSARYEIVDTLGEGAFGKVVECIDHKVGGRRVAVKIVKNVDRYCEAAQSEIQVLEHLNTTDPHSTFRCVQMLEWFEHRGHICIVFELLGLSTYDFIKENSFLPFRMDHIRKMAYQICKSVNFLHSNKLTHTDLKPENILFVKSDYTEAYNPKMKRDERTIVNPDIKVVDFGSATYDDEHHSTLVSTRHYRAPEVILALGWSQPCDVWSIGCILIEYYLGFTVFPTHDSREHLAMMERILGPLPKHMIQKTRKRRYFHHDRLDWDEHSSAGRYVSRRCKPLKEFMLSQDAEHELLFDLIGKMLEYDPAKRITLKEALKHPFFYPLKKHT
Assay [6] addresses T2, Glycogen synthase kinase-3 (Sus scrofa). Kind of assay: Inhibition of porcine brain GSK-3alpha/beta assessed as residual activity at 10 uM using YRRAAVPPSPSLSRHSSPHQSpEDEEE as substrate in presence of [gamma-33P]ATP relative to control. To be noted: Sus scrofa domesticus. The class given is tissue-based.
The species entered for assay [7] is Sus scrofa domesticus. Kind of assay: Inhibition of porcine brain CK1delta/epsilon assessed as residual activity at 10 uM using RRKHAAIGSpAYSITA as substrate in presence of [gamma-33P]ATP relative to control. The class given is tissue-based.
For assay [8], the target named is Dual specificity protein kinase CLK1 (Mus musculus) (UniProt P22518). Kind of assay: Inhibition of recombinant mouse CLK1 expressed in bacteria assessed as residual activity at 10 uM using GRSRSRSRSRSR as substrate in presence of [gamma-33P]ATP relative to control.
The target of assay [9] is Dual specificity tyrosine-phosphorylation-regulated kinase 1A (Rattus norvegicus) (UniProt Q63470). Description: Inhibition of rat DYRK1A kinase domain (1 to 499 residues) expressed in bacteria assessed as residual activity at 1 uM using KKISGRLSPIMTEQ as substrate in presence of [gamma-33P]ATP relative to control. Summed up:
(§2)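 Buffer: 10 mM MgCl2, 1 mM EGTA, 1 mM DTT, 25 mM Tris-HCl pH 7.5, 50 μg/ml heparin, 0.15 mg/ml BSA.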

Assay [10] shares this target. Description: Inhibition of rat DYRK1A kinase domain (1 to 499 residues) expressed in bacteria assessed as residual activity at 10 uM using KKISGRLSPIMTEQ as substrate in presence of [gamma-33P]ATP relative to control. Summed up: as §2

T1 sequence (Q00535 whole entry): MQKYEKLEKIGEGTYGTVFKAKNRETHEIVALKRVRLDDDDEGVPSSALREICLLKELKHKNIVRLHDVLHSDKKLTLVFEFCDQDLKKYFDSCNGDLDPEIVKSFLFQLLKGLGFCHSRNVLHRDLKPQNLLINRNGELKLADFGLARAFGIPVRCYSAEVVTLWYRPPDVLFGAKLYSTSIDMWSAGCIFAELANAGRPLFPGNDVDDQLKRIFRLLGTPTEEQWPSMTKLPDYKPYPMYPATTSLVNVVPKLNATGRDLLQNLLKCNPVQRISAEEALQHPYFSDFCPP
T1 sequence (Q15078 99-307 partner limits assumed): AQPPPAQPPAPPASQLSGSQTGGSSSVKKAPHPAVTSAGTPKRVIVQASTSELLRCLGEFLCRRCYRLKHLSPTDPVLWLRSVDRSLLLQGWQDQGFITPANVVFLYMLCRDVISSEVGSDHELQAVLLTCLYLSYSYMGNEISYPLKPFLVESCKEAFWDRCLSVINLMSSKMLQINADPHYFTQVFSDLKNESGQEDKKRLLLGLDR

For `O=[N+]([O-])c1c2ccncc2cc2cnc(NCCN3CCOCC3)nc12`, the Activity was 93% in assay [1]; 69% in assay [2]; 100% in assay [3]; 88% in [4]; 36% in assay [5]; 43% in assay [6]. For the same compound, the Activity worked out at 75% in assay [7], 5% in [8], 73% in assay [9] and 20% in assay [10].
Turning to `CCN(CC)CCCNc1ncc2cc3cnccc3c([N+](=O)[O-])c2n1`, the Activity in assay [1] stood at 87%; in assay [2], 50%; in assay [3], 100%; in assay [4], 92%; in assay [5], 31%; in [6], 24%. The Activity in [7] came to 59%; in assay [8] it was 4%; in assay [9], 72%; in assay [10], 23%.
As for `CCN(CC)CCNc1ncc2cc3cnccc3c([N+](=O)[O-])c2n1`, the Activity in assay [1] was determined as 91%; in assay [2], 79%; in assay [3], 100%; in assay [4], 74%; in assay [5], 46%; in assay [6], 26%. In addition, the Activity in [7] stood at 78%; in assay [8], 8%; in assay [9], 88%; in assay [10], 47%.
With `CN(C)CCNc1ncc2cc3cnccc3c(N)c2n1`, the Activity in assay [1] was determined as 78%; in assay [2] it was 86%; in [3] it was 96%; in assay [4], 58%; in [5], 51%; in assay [6], 48%. Further, the Activity worked out at 82% in [7], 21% in [8], 60% in assay [9] and 32% in assay [10].
On to `Nc1c2ccncc2cc2cnc(NCCN3CCCCC3)nc12`, for which the Activity in assay [1] was 74%; in assay [2], 76%; in [3], 95%; in assay [4] it was 43%; in assay [5], 44%; in [6], 24%. For the same compound, the Activity in assay [7] was found to be 52%; in [8], 11%; in assay [9], 37%; in assay [10], 16%.
For `CCN(CC)CCNc1ncc2cc3cnccc3c(N)c2n1`, the Activity worked out at 91% in [1]; 40% in [2]; 97% in assay [3]; 73% in assay [4]; 31% in assay [5]; 34% in assay [6]. The Activity in assay [7] turned out to be 60%; in assay [8] it was 3%; in assay [9] it was 49%; in assay [10], 6%.
Consider `Nc1c2ccncc2cc2cnc(-c3ccccc3)nc12`, for which the Activity worked out at 62% in assay [1]; 65% in [2]; 92% in [3]; 85% in assay [4]; 68% in [5]; 40% in [6]. In addition, the Activity in assay [7] was determined as 51%; in [8], 32%; in assay [9], 80%; in [10] it was 41%.
As to `Nc1c2ccncc2cc2cnc(NCCN3CCCC3)nc12`, the Activity in assay [1] was 90%; in assay [2], 51%; in assay [3] it was 100%; in assay [4] it was 62%; in assay [5], 33%; in assay [6], 29%. For the same compound, the Activity in assay [7] worked out at 61%; in [8], 4%; in assay [9], 54%; in assay [10], 7%.
Regarding `O=[N+]([O-])c1c2ccncc2cc2cnc(NCCN3CCCCC3)nc12`, the Activity stood at 81% in assay [1]; 85% in [2]; 96% in assay [3]; 39% in assay [4]; 42% in assay [5]; 1% in assay [6]. In addition, the Activity in assay [7] was determined as 37%; in assay [8], 1%; in [9], 52%; in assay [10], 26%.
Regarding `Nc1c2ccncc2cc2cnc(NCCCN3CCCCC3)nc12`, the Activity was 76% in assay [1]; 62% in assay [2]; 100% in assay [3]; 51% in [4]; 30% in assay [5]; 30% in [6]. For the same compound, the Activity in assay [7] was 48%; in assay [8], 4%; in [9] it was 26%; in assay [10], 4%.
`O=[N+]([O-])c1c2ccncc2cc2cnc(NCCN3CCCC3)nc12`: the Activity in [1] was found to be 92%; in [2] it was 83%; in assay [3] it was 100%; in assay [4] it was 81%; in assay [5] it was 27%; in assay [6], 33%. Besides, the Activity in assay [7] amounted to 73%; in [8], 7%; in assay [9], 83%; in [10] it was 29%.
With `O=[N+]([O-])c1c2ccncc2cc2cnc(NCCCN3CCCC3)nc12`, the Activity in assay [1] is 100%; in assay [2] it was 50%; in assay [3] it was 100%; in [4], 78%; in assay [5], 37%; in [6], 24%. Moreover, the Activity in assay [7] worked out at 37%; in assay [8], 5%; in assay [9] it was 87%; in [10], 6%.
Regarding `CN1CCN(CCNc2ncc3cc4cnccc4c([N+](=O)[O-])c3n2)CC1`, the Activity in [1] came to 63%; in assay [2] it was 77%; in assay [3], 84%; in [4], 69%; in assay [5], 32%; in assay [6] it was 22%. Besides, the Activity was 38% in [7], 0% in assay [8], 32% in assay [9] and 6% in assay [10].
Turning to `O=[N+]([O-])c1c2ccncc2cc2cnc(-c3ccccc3)nc12`, the Activity in assay [1] stood at 100%; in assay [2] it was 62%; in [3], 100%; in [4], 100%; in assay [5], 71%; in assay [6], 100%. For the same compound, the Activity is 57% in assay [7], 17% in assay [8], 100% in [9] and 38% in [10].
In the case of `CN(C)CCCNc1ncc2cc3cnccc3c([N+](=O)[O-])c2n1`, the Activity in [1] came out at 86%; in [2] it was 64%; in assay [3], 100%; in [4], 80%; in assay [5], 27%; in assay [6], 24%. The Activity in [7] worked out at 59%; in [8], 3%; in assay [9], 84%; in assay [10], 31%.
